In ChEMBL document CHEMBL2331240, “Focused library development of 2-phenylacrylamides as broad spectrum cytotoxic agents” (2013):
Active and inactive are the calls of the source. The calls are words filed in the database; no cut-off is given here.

Columns and labels:
[1] = test system: SMA; experiment: Cytotoxicity against mouse SMA cells assessed as growth inhibition at 25 uM measured after 72 hrs by MTT assay
[2] = test system: SJ-G2; experiment: Cytotoxicity against human SJ-G2 cells assessed as growth inhibition at 25 uM measured after 72 hrs by MTT assay; type: functional, cell-based
How it was run: (§1)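 Log-phase cells were plated in duplicate at 2500–4000 cells/well in DMEM with 10% FBS, glutamine and antibiotics, at 37 °C under 5% CO2. Drug was added 24 h after plating from a 40 mM DMSO stock, to a final 25 μM. After 72 h exposure, MTT was read at 540 nm and % growth inhibition was calculated, with 100% meaning total growth inhibition.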

[3] = test system: HT-29; experiment: Cytotoxicity against human HT-29 cells assessed as growth inhibition at 25 uM measured after 72 hrs by MTT assay; type: functional, cell-based
How it was run: as §1

[4] = test system: A-431; experiment: Cytotoxicity against human A431 cells assessed as growth inhibition at 25 uM measured after 72 hrs by MTT assay; type: functional, cell-based
How it was run: as §1

[5] = test system: SW480; experiment: Cytotoxicity against human SW480 cells assessed as growth inhibition at 25 uM measured after 72 hrs by MTT assay; type: functional
How it was run: as §1

[6] = test system: BE(2)-C; experiment: Cytotoxicity against human BE(2)-C cells assessed as growth inhibition at 25 uM measured after 72 hrs by MTT assay; type: functional
How it was run: as §1

[7] = test system: MIA; experiment: Cytotoxicity against human MIA cells assessed as growth inhibition at 25 uM measured after 72 hrs by MTT assay; type: functional
How it was run: as §1

[8] = test system: MCF7; experiment: Cytotoxicity against human MCF7 cells assessed as growth inhibition at 25 uM measured after 72 hrs by MTT assay; type: functional
How it was run: as §1

[9] = test system: DU-145; experiment: Cytotoxicity against human DU145 cells assessed as growth inhibition at 25 uM measured after 72 hrs by MTT assay; type: functional, cell-based
How it was run: as §1

[10] = test system: NCI-H460; experiment: Cytotoxicity against human H460 cells assessed as growth inhibition at 25 uM measured after 72 hrs by MTT assay; type: functional, cell-based
How it was run: as §1

[11] = test system: A2780; experiment: Cytotoxicity against human A2780 cells assessed as growth inhibition at 25 uM measured after 72 hrs by MTT assay; type: functional
How it was run: as §1

[12] = Cytotoxicity against human SJ-G2 cells assessed as growth inhibition measured after 72 hrs by MTT assay; type: functional; conditions: SJ-G2, 72 h
How it was run: (§2)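 Cells in log phase were seeded in duplicate at 2500–4000 cells/well in supplemented DMEM (37 °C, 5% CO2). Drug from a 40 mM DMSO stock was added on day 0, 24 h post-plating. Read-out was MTT absorbance at 540 nm after 72 h.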

[13] = test system: MCF7; experiment: Cytotoxicity against human MCF7 cells assessed as growth inhibition measured after 72 hrs by MTT assay; type: functional; conditions: MCF7, 72 h
How it was run: as §2

[14] = Cytotoxicity against human MIA cells assessed as growth inhibition measured after 72 hrs by MTT assay; type: functional
How it was run: as §2

[15] = Cytotoxicity against human BE(2)-C cells assessed as growth inhibition measured after 72 hrs by MTT assay; type: functional
How it was run: as §2

[16] = Cytotoxicity against human H460 cells assessed as growth inhibition measured after 72 hrs by MTT assay; type: functional; conditions: NCI-H460, 72 h
How it was run: as §2

[17] = test system: SW480; experiment: Cytotoxicity against human SW480 cells assessed as growth inhibition measured after 72 hrs by MTT assay; type: functional; conditions: SW480, 72 h
How it was run: as §2

[18] = test system: HT-29; experiment: Cytotoxicity against human HT-29 cells assessed as growth inhibition measured after 72 hrs by MTT assay; type: functional; conditions: HT-29, 72 h
How it was run: as §2

[19] = Cytotoxicity against mouse SMA cells assessed as growth inhibition measured after 72 hrs by MTT assay
[20] = test system: DU-145; experiment: Cytotoxicity against human DU145 cells assessed as growth inhibition measured after 72 hrs by MTT assay; type: functional; conditions: DU-145, 72 h
How it was run: as §2

[21] = test system: A-431; experiment: Cytotoxicity against human A431 cells assessed as growth inhibition measured after 72 hrs by MTT assay; type: functional; conditions: A-431, 72 h
How it was run: as §2

[22] = test system: A2780; experiment: Cytotoxicity against human A2780 cells assessed as growth inhibition measured after 72 hrs by MTT assay; type: functional; conditions: A2780, 72 h
How it was run: as §2

COc1ccc(/C=C(\C#N)C(=O)c2ccc[nH]2)cc1
growth inhibition (GI) [1]: inactive
growth inhibition (GI) [2]: inactive
growth inhibition (GI) [3]: inactive
growth inhibition (GI) [4]: inactive
growth inhibition (GI) [5]: inactive
growth inhibition (GI) [6]: inactive
growth inhibition (GI) [7]: inactive
growth inhibition (GI) [8]: inactive
growth inhibition (GI) [9]: inactive
growth inhibition (GI) [10]: inactive
growth inhibition (GI) [11]: inactive

N#C/C(=C\c1ccc(C(F)(F)F)cc1)C(=O)c1c[nH]c2ccccc12
growth inhibition (GI) [1]: inactive
growth inhibition (GI) [2]: inactive
growth inhibition (GI) [3]: inactive
growth inhibition (GI) [4]: inactive
growth inhibition (GI) [5]: inactive
growth inhibition (GI) [6]: inactive
growth inhibition (GI) [7]: inactive
growth inhibition (GI) [8]: inactive
growth inhibition (GI) [9]: inactive
growth inhibition (GI) [10]: inactive
growth inhibition (GI) [11]: inactive

N#C/C(=C\c1ccc(Cl)c(Cl)c1)C(=O)c1ccc[nH]1
growth inhibition (GI) [1]: inactive
growth inhibition (GI) [2]: inactive
growth inhibition (GI) [3]: inactive
growth inhibition (GI) [4]: inactive
growth inhibition (GI) [5]: inactive
growth inhibition (GI) [6]: inactive
growth inhibition (GI) [7]: inactive
growth inhibition (GI) [8]: inactive
growth inhibition (GI) [9]: inactive
growth inhibition (GI) [10]: inactive
growth inhibition (GI) [11]: inactive

N#C/C(=C\c1ccc2ccccc2c1)C(=O)c1ccc[nH]1
growth inhibition (GI) [1]: inactive
growth inhibition (GI) [2]: inactive
growth inhibition (GI) [3]: inactive
growth inhibition (GI) [4]: inactive
growth inhibition (GI) [5]: inactive
growth inhibition (GI) [6]: inactive
growth inhibition (GI) [7]: inactive
growth inhibition (GI) [8]: inactive
growth inhibition (GI) [9]: inactive
growth inhibition (GI) [10]: inactive
growth inhibition (GI) [11]: inactive

N#C/C(=C\c1ccc(C(F)(F)F)cc1)C(=O)c1ccc[nH]1
growth inhibition (GI) [1]: inactive
growth inhibition (GI) [2]: inactive
growth inhibition (GI) [3]: inactive
growth inhibition (GI) [4]: inactive
growth inhibition (GI) [5]: inactive
growth inhibition (GI) [6]: inactive
growth inhibition (GI) [7]: inactive
growth inhibition (GI) [8]: inactive
growth inhibition (GI) [9]: inactive
growth inhibition (GI) [10]: inactive
growth inhibition (GI) [11]: inactive

N#C/C(=C\c1ccc(O)cc1)C(=O)NCc1ccc(Cl)c(Cl)c1
growth inhibition (GI) [1]: inactive
growth inhibition (GI) [2]: inactive
growth inhibition (GI) [3]: inactive
growth inhibition (GI) [4]: inactive
growth inhibition (GI) [5]: inactive
growth inhibition (GI) [6]: inactive
growth inhibition (GI) [7]: inactive
growth inhibition (GI) [8]: inactive
growth inhibition (GI) [9]: inactive
growth inhibition (GI) [10]: inactive
growth inhibition (GI) [11]: inactive

N#C/C(=C\c1ccc2ccccc2c1)C(=O)c1c[nH]c2ccccc12
growth inhibition (GI) [1]: inactive
growth inhibition (GI) [2]: inactive
growth inhibition (GI) [3]: inactive
growth inhibition (GI) [4]: inactive
growth inhibition (GI) [5]: inactive
growth inhibition (GI) [6]: inactive
growth inhibition (GI) [7]: inactive
inhibition of growth at 25 µM ([8]; MCF7, 72 h, read-out: GI): 40%
growth inhibition (GI) [9]: inactive
growth inhibition (GI) [10]: inactive
growth inhibition (GI) [11]: inactive

Cc1ccc(/C=C(\C#N)C(=O)c2ccc[nH]2)cc1
growth inhibition (GI) [1]: inactive
growth inhibition (GI) [2]: inactive
growth inhibition (GI) [3]: inactive
growth inhibition (GI) [4]: inactive
growth inhibition (GI) [5]: inactive
growth inhibition (GI) [6]: inactive
growth inhibition (GI) [7]: inactive
growth inhibition (GI) [8]: inactive
growth inhibition (GI) [9]: inactive
growth inhibition (GI) [10]: inactive
growth inhibition (GI) [11]: inactive

N#C/C(=C\c1ccc([N+](=O)[O-])cc1)C(=O)c1c[nH]c2ccccc12
GI50 [12]: 37 µM
GI50 [13]: 35 µM
GI50 [14]: 46 µM
GI50 [15]: 40 µM
GI50 [16]: 47 µM
GI50 [17]: 42 µM
GI50 [18]: 41 µM
GI50 [19]: 60 µM
GI50 [20]: 59 µM
GI50 [21]: 46 µM
GI50 [22]: 48 µM

COc1ccc(CNC(=O)/C(C#N)=C/c2ccccc2)cc1
GI50 [12]: 17 µM
GI50 [13]: 18 µM
GI50 [14]: 24 µM
GI50 [15]: 15 µM
GI50 [16]: 18 µM
GI50 [17]: 14 µM
GI50 [18]: 9 µM
GI50 [19]: 16 µM
GI50 [20]: 13 µM
GI50 [21]: 9 µM
GI50 [22]: 9 µM

N#C/C(=C\c1ccccc1)C(=O)NCc1ccc(Cl)c(Cl)c1
GI50 [12]: 43 µM
GI50 [13]: 29 µM
GI50 [14]: 47 µM
GI50 [15]: 32 µM
GI50 [16]: 61 µM
GI50 [17]: 49 µM
GI50 [18]: 70 µM
GI50 [19]: 43 µM
GI50 [20]: 71 µM
GI50 [21]: 43 µM
GI50 [22]: 49 µM

COc1ccc(CNC(=O)/C(C#N)=C/c2cccc3ccccc23)cc1
GI50 [12]: 15 µM
GI50 [13]: 16 µM
GI50 [14]: 15 µM
GI50 [15]: 14 µM
GI50 [16]: 15 µM
GI50 [17]: 14 µM
GI50 [18]: 13 µM
GI50 [19]: 15 µM
GI50 [20]: 16 µM
GI50 [21]: 15 µM
GI50 [22]: 16 µM

N#C/C(=C\c1c(F)c(F)c(F)c(F)c1F)C(=O)c1c[nH]c2ccccc12
GI50 [12]: 14 µM
GI50 [13]: 13 µM
GI50 [14]: 21 µM
GI50 [15]: 10 µM
GI50 [16]: 35 µM
GI50 [17]: 18 µM
GI50 [18]: 18 µM
GI50 [19]: 20 µM
GI50 [20]: 30 µM
GI50 [21]: 19 µM
GI50 [22]: 11 µM

N#C/C(=C\c1ccc(Cl)cc1)C(=O)NCc1ccc(Cl)c(Cl)c1
GI50 [12]: 30 µM
GI50 [13]: 21 µM
GI50 [14]: 31 µM
GI50 [15]: 31 µM
GI50 [16]: 33 µM
GI50 [17]: 30 µM
GI50 [18]: 33 µM
GI50 [19]: 33 µM
GI50 [20]: 30 µM
GI50 [21]: 30 µM
GI50 [22]: 32 µM

N#C/C(=C\c1c(F)c(F)c(F)c(F)c1F)C(=O)c1ccc[nH]1
GI50 [12]: 23 µM
GI50 [13]: 23 µM
GI50 [14]: 25 µM
GI50 [15]: 14 µM
GI50 [16]: 31 µM
GI50 [17]: > 100 µM
GI50 [18]: 224 µM
GI50 [19]: > 100 µM
GI50 [20]: > 100 µM
GI50 [21]: 64 µM
GI50 [22]: 64 µM

N#C/C(=C\c1ccc2ccccc2c1)C(=O)NCc1ccc(Cl)c(Cl)c1
GI50 [12]: 49 µM
GI50 [13]: 29 µM
GI50 [14]: 44 µM
GI50 [15]: 40 µM
GI50 [16]: > 100 µM
GI50 [17]: 50 µM
GI50 [18]: 44 µM
GI50 [19]: 64 µM
GI50 [20]: 77 µM
GI50 [21]: 50 µM
GI50 [22]: 44 µM

COc1ccc(CNC(=O)/C(C#N)=C/c2cc(Br)co2)cc1
GI50 [12]: 23 µM
GI50 [13]: 20 µM
GI50 [14]: 65 µM
GI50 [15]: 36 µM
GI50 [16]: > 100 µM
GI50 [17]: > 100 µM
GI50 [18]: 36 µM
GI50 [19]: > 100 µM
GI50 [20]: 61 µM
GI50 [21]: 14 µM
GI50 [22]: 28 µM

N#C/C(=C\c1cccc2ccccc12)C(=O)NCc1ccc(Cl)c(Cl)c1
GI50 [12]: 13 µM
GI50 [13]: 8 µM
GI50 [14]: 8 µM
GI50 [15]: 7 µM
GI50 [16]: 7 µM
GI50 [17]: 11 µM
GI50 [18]: 7 µM
GI50 [19]: 7 µM
GI50 [20]: 12 µM
GI50 [21]: 8 µM
GI50 [22]: 7 µM

COc1ccc(CNC(=O)/C(C#N)=C/c2ccc(-c3ccccc3)o2)cc1
GI50 [12]: > 100 µM
GI50 [13]: 3 µM
GI50 [14]: > 100 µM
GI50 [15]: > 100 µM
GI50 [16]: > 100 µM
GI50 [17]: > 100 µM
GI50 [18]: 56 µM
GI50 [19]: > 100 µM
GI50 [20]: > 100 µM
GI50 [21]: > 100 µM
GI50 [22]: > 100 µM

COc1ccc(CNC(=O)/C(C#N)=C/c2ccoc2)cc1
GI50 [12]: 8 µM
GI50 [13]: 7 µM
GI50 [14]: 8 µM
GI50 [15]: 7 µM
GI50 [16]: 8 µM
GI50 [17]: 8 µM
GI50 [18]: 6 µM
GI50 [19]: 7 µM
GI50 [20]: 7 µM
GI50 [21]: 5 µM
GI50 [22]: 6 µM
